This is a sample that favours compounds with a hit; in the whole collection about 2.2% have one here.
miR122 inh: blocks miR-122 activity in Huh7 sensor cells | Huh7 miR-122 Renilla luciferase sensor, 48 h; neutral wells = 0, positive control = 100 | actives 0.3% (n = 340,000) | activation (reporter increase), % at 12.5 µM;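 active = mean replicate activation score at least 90 and every replicate individually at or above 90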;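 also: higher luciferase means less miR-122 activity so hits act as miR-122 inhibitors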
Jurkat NFkB inh: inhibitors of the PMA/ionomycin-induced NF-kB reporter in Jurkat cells; PMA/ionomycin-induced NF-kB luciferase reporter, luminescence; inhibition, % at 4 µM; actives 0.53% (n = 330,000); AID 435003; in the data active = inhibition above about 50%
FGF22 binding: binders of recombinant human FGF22 by thermal shift. activity (Tm shift, normalised), % at 9.99 µM. SYPRO orange fluorescence; percent of sucrose octasulfate shift, DMSO zero. Q9HCT0. actives 1.5% (n = 340,000). AID 651658;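 active = mean Tm shift, scaled 0 neutral to 100 positive control, at about 1.3% or above, every replicate too, limit read from the data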
Target sequence (Q9HCT0 whole entry, looked up): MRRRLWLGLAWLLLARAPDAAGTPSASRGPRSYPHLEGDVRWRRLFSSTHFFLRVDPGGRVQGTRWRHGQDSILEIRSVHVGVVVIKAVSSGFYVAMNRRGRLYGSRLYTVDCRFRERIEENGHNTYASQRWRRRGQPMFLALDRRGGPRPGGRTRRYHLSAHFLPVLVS
NR2E3 ag-1: activates human NR2E3 receptor | CHO-S Gal4-NCOR/VP16-NR2E3 two-hybrid, luciferase | inhibition of corepressor binding, % at 3.98 µM | actives 0.35% (n = 360,000);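 active = inhibition above the mean of all tested compounds plus 3 SD, cut at about 70% in these data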;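 also: 0% = DMSO with NR2E3 transfected cells and 100% = cells lacking NR2E3 construct; higher means lower luciferase signal from less NR2E3 corepressor binding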
Target sequence (Q9Y5X4 whole entry, looked up, the tested form may be a part): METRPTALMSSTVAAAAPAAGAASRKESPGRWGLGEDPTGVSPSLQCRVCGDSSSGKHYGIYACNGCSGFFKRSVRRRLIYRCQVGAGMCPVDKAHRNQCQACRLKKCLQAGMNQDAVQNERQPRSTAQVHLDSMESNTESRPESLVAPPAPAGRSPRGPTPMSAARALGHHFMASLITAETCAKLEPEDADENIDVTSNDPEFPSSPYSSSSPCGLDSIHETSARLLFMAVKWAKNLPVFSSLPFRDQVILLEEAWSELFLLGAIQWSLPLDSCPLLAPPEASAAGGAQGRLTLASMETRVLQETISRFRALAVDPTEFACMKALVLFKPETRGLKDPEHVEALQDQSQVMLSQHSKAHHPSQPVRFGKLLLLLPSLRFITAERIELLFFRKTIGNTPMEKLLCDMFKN
NR2E3 ag-2: agonists of human nuclear receptor NR2E3 | Q9Y5X4 | GST-NR2E3/biotin-RetCOR TR-FRET, 1536-well | inhibition of corepressor binding, % at 4.78 µM | actives 0.12% (n = 320,000);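 active = percent inhibition above the cutoff of mean plus 3 SD of all tested compounds, set per screening campaign, cut at about 20% in these data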;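 also: 0% = DMSO wells and 100% = biotin wells as full block of FRET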
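Format: 1536-well format; test system: GST-NR2E3 and biotin-RetCOR proteins; read-out basis: percent inhibition of TR-FRET ratio; timing: 5 h incubation at 4 °C; detection: time-resolved FRET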
697 NFkB inh: inhibitors of the PMA/ionomycin-induced NF-kB reporter in 697 B cells. 697 B-cell NF-kB luciferase reporter, 16 h. inhibition, % at 4 µM. actives 0.33% (n = 330,000). AID 435022; in the data active = inhibition above about 35%
Starred values were filed as active, the others as inactive; ? = inconclusive; . = no result shown; [ ] = remark or other dose.

SMILES	miR122 inh	Jurkat NFkB inh	FGF22 binding	NR2E3 ag-1	NR2E3 ag-2	697 NFkB inh
CC(=O)Nc1cc(OC(C)=O)c2nonc2c1OC(C)=O	.	21	.	13	39*	6
O=C(O)CCn1nnc(-c2cccs2)n1	-4	-8	.	5	5	1
COc1ccc(C(=O)OCC(=O)N(Cc2ccccc2)Cc2ccccc2)c(O)c1	-5	.	43*	-18	.	.
O=C(Nc1ccc(NC(=O)c2ccco2)nc1)c1ccco1	.	-95	0	-98	-4	-62
COc1cccc(NC(=O)N(C)C[C@H]2Oc3cc(C#Cc4ccccc4)ccc3S(=O)(=O)N([C@@H](C)CO)C[C@H]2C)c1	-8[16.7 µM]	.	1.4*	.	.	.
CC(C)NC(=O)Nc1ccc2c(c1)CC(=O)N([C@@H](C)CO)C[C@@H](C)[C@H](CN(C)S(=O)(=O)c1cccs1)O2	-4[16.7 µM]	.	0	.	.	.
Fc1cccc(Cn2cc(C(=S)N3CCCCC3)c3ccccc32)c1	24	16	.	-20	0	-8
C[C@H]1CN([C@@H](C)CO)C(=O)c2cc(NC(=O)NC3CCCCC3)ccc2O[C@H]1CN(C)C(=O)Nc1ccc(F)cc1	-5[16.7 µM]	.	-1	.	.	.
CCCN(C)C[C@@H]1Oc2cc(-c3ccc(C)cc3)ccc2S(=O)(=O)N([C@H](C)CO)C[C@@H]1C	-3[16.7 µM]	.	0	.	.	.
O=C(/C(=C/O)N=Nc1cccc(C(F)(F)F)c1)c1ccccc1	.	3	43*	-6	1	16
O=S(=O)(Nn1cnnc1)c1ccc2ccccc2c1	-8	-7	43*	11	2	-4
Cc1ccc(SCC(=O)NCC2CCCO2)cc1 (configuration not stated)	-2	-3	43*	11	-2	9
Cc1nc(Cc2nnc(SCC(=O)N3c4ccccc4NC(=O)C3(C)C)o2)cs1	-10	.	43*	-15	.	.
CC(C)NC(=O)Nc1ccc2c(c1)C(=O)N([C@@H](C)CO)C[C@@H](C)[C@H](CN(C)C(=O)CCC(F)(F)F)OCCCC[C@@H](C)O2	-8[16.7 µM]	.	0	.	.	.
Clc1ccc(CN=C2Nc3ccccc3CS2)cc1	-21	-102	.	-126	4	-122
COCC(=O)Nc1ccc2c(c1)C(=O)N(C)C[C@@H](OC)[C@H](C)CN(C(C)=O)[C@@H](C)CO2	31[16.7 µM]	.	0	.	.	.
Cc1ccccc1Nc1n[nH]c(=S)s1	-5	.	0	-22	.	.
Cc1ccc(Nc2n[nH]c(=S)s2)cc1F	.	.	46*	-90	.	.
CCc1nnc(NS(=O)(=O)c2ccc(NC(=O)c3ccccc3C)cc2)s1	-7	6	43*	-11	1	15
Cn1ncc2c(N3CCN(c4ccccc4F)CC3)ncnc21	.	-21	.	-7	2	-18
COC(=O)c1ccc2c(c1)nc(C)n2CCO	1	-7	.	-9	0	-8
CC(=O)Nc1ccc(/C=N/NC(=O)CNC(=O)c2ccccc2)cc1	-7	10	43*	-5	-3	0
O=C(c1cc(F)ccc1F)C1CCCN(C(=O)CCN2CCCCO2)C1 (configuration not stated)	-1	-21	43*	-5	3	-1
Cc1ccccc1CC1(CO)CCCN(Cc2ccc(C#CC(C)(C)O)cc2)C1 (configuration not stated)	.	5	43*	8	-4	-5
O=C(NCc1ccccn1)c1ccc(N2CCCC2)c([N+](=O)[O-])c1	-8	-11	43*	-13	-1	-5
SMILES	miR122 inh	Jurkat NFkB inh	FGF22 binding	NR2E3 ag-1	NR2E3 ag-2	697 NFkB inh
COc1ccc2[nH]c3c(=O)n(Cc4ccc(C(=O)N5CCC(C(N)=O)CC5)cc4)c(=S)[nH]c3c2c1	.	2	43*	-19	-4	25
CCCNC(=O)N1CC[C@@H]2[C@@H](CO)N(C)c3ccc(-c4ccc(F)cc4)cc3[C@@H]21	-3[16.7 µM]	.	-1	.	.	.
Cc1ccc(C)c(NC(=O)CSc2nnc(CSc3nc(C)cc(C)n3)n2Cc2ccco2)c1	119*	0	.	-6	1	-2
CC(C)S(=O)(=O)c1nsc2nc(=O)c(/C=C3\C=Nc4ccccc43)c(N)n12	2	14	0	1	1	3
CC(=O)Nc1ccc(N2C(=O)CSC2c2cccc([N+](=O)[O-])c2)cc1 (configuration not stated)	1	14	44*	-7	7	-8
CC(=O)N1CCN(c2ccc(NC(=O)/C=C/c3ccccc3)cc2)CC1	.	-2	44*	9	-1	4
CN1C(=O)c2cc(NC(=O)NCc3ccccc3)ccc2OC[C@@H]2O[C@H](CC(=O)NCC3CCCCC3)CC[C@@H]21	173*[16.7 µM]	.	.	.	.	.
O=C(O)C1CN(c2ncccc2[N+](=O)[O-])C1	-6	9	43*	-11	-1	22
CCOc1cc(S(=O)(=O)NCCN2CCOCC2)c(C)cc1C	?	-10	.	2	-2	4
CO[C@H]1CN(C)C(=O)c2cc(NC(C)=O)ccc2OC[C@H](C)NC[C@@H]1C	.	.	0	.	.	.
COc1cc(-c2cc(-c3ccc(F)cc3)nc(N)c2C#N)ccc1O	25	14	43*	-18	-3	0
Cc1noc(C)c1S(=O)(=O)N(C)C[C@@H]1Oc2ccc(NS(=O)(=O)c3ccccc3)cc2CC(=O)N([C@@H](C)CO)C[C@H]1C	0[16.7 µM]	.	0	.	.	.
CO[C@@H]1CC[C@H]2CCOc3c(C#N)cccc3C(=O)N(C)C[C@@H](C)C(=O)N(C)C[C@H]1O2	.	.	0	.	.	.
CCOC(=O)c1ccc(-n2ccnc2)c(NC(=O)c2cccc(Br)c2)c1	128*	9	0	6	-2	1
Cc1ccc(-n2nnnc2-c2ccccc2Br)cc1	4	24	0	-12	0	-4
CC(C)CCNC(=O)c1ccc2c(c1)ncn2C1CCCC1	-4	-17	45*	-56	6	2
COc1ccc(CN(C)C[C@H]2OCCCC[C@H](C)Oc3ccc(NS(=O)(=O)c4ccc(OC)cc4)cc3C(=O)N([C@@H](C)CO)C[C@H]2C)cc1	.	.	0	.	.	.
COc1ccc(-n2c(SCC(N)=O)nc3sc4c(c3c2=O)CCC4)cc1	4	0	43*	14	2	5
C[C@@H]1CN([C@H](C)CO)C(=O)Cc2cc(NC(=O)CCN3CCOCC3)ccc2O[C@H]1CN(C)S(=O)(=O)c1ccc(F)cc1	-1[16.7 µM]	.	0	.	.	.
CCCNC(=O)COC(=O)c1ccc(S(=O)(=O)N2CCCC2)cc1	.	-5	44*	-7	-1	15

Bioassay records as filed in PubChem.
